Activity calls are given as the source filed them. No cut-off for these calls is given here.
Tests used:
[1] = system: THP-1; test: Antiinflammatory activity against PMA-treated human THP1 cells assessed as inhibition of LPS-induced IL-6 production at 5 uM after 24 hrs by ELISA relative to total protein level (reference value: 6.06 +/- 0.55); assay type: functional
[2] = system: THP-1; test: Inhibition of LPS-induced TNFalpha production in PMA-treated human THP1 cells at 5 uM after 24 hrs by ELISA relative to total protein level (reference value: 6.04 +/- 0.54); assay type: cell-based; conditions: thp-1, 24 h
[3] = system: THP-1; test: Antiinflammatory activity against PMA-treated human THP1 cells assessed as inhibition of LPS-induced IL-6 production at 5 uM after 24 hrs by ELISA relative to control; assay type: functional
[4] = system: THP-1; test: Cytotoxicity against human THP1 cells assessed as decrease in cell growth after 24 hrs by MTT assay; assay type: cell-based; conditions: THP-1, 24 h
Method in brief: (§1)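 THP-1 cells in 96-well plates treated with a range of compound concentrations for 24 or 48 h. MTT (2.5 mg/mL) added for 4 h at 37 °C, formazan dissolved in DMSO, absorbance read at 540 nm. Growth taken as treated versus untreated absorbance.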

[5] = system: THP-1; test: Cytotoxicity against human THP1 cells assessed as decrease in cell growth after 48 hrs by MTT assay; assay type: cell-based; conditions: THP-1, 48 h; method in brief: as §1
[6] = system: Mus musculus; test: Antiinflammatory activity against Swiss albino mouse assessed as inhibition of LPS-induced TNFalpha production in serum at 10 mg/kg, ip by ELISA relative to control; assay type: functional
Method in brief: (§2)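 Swiss albino mice given compound at 5, 10 or 20 mg/kg, then challenged with LPS 1 mg/kg; vehicle and LPS-alone groups included. Cardiac-puncture blood taken with heparin and spun to plasma, stored -20°C. TNF-α and IL-6 measured by ELISA in pg/mL. Dose-response done in triplicate, fitted by quadratic/cubic regression to derive IC50 in mg/kg.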

[7] = system: Mus musculus; test: Antiinflammatory activity against Swiss albino mouse assessed as inhibition of LPS-induced TNFalpha production in serum at 20 mg/kg, ip by ELISA relative to control; assay type: functional; method in brief: as §2
[8] = system: Mus musculus; test: Antiinflammatory activity against Swiss albino mouse assessed as inhibition of LPS-induced IL-6 production in serum at 10 mg/kg, ip by ELISA relative to control; assay type: functional; method in brief: as §2
[9] = system: Mus musculus; test: Antiinflammatory activity against Swiss albino mouse assessed as inhibition of LPS-induced IL-6 production in serum at 20 mg/kg, ip by ELISA relative to control; assay type: functional; method in brief: as §2
[10] = system: Mus musculus; test: Antiinflammatory activity against Swiss albino mouse assessed as inhibition of LPS-induced TNFalpha production in serum administered ip by ELISA; assay type: functional, organism-based; method in brief: as §2
[11] = system: Mus musculus; test: Antiinflammatory activity against Swiss albino mouse assessed as inhibition of LPS-induced IL-6 production in serum administered ip by ELISA; assay type: functional, organism-based; method in brief: as §2
[12] = system: Mus musculus; test: Antinociceptive activity in Swiss albino mouse assessed as inhibition of acetic acid-induced writhing by measuring reduction in number of abnormal muscle constrictions at 12.5 mg/kg, ip treated 30 mins prior to test followed by acetic acid challenge measured for 30 mins post acetic acid challenge relative to control; assay type: functional
Method in brief: (§3)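 Mice dosed i.p. with vehicle (0.1% carboxymethyl cellulose), test compound 12.5 mg/kg or indomethacin 10 mg/kg, 30 min before acetic acid (0.6% v/v, 10 ml/kg, i.p.). Writhes counted per mouse over 30 min after acetic acid. Mean ± SEM; ANOVA with Tukey test.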

[13] = system: Mus musculus; test: Antiinflammatory activity in carrageenan-induced Swiss albino mouse assessed as inhibition of paw edema at 12.5 mg/kg, ip administered 0.5 hrs prior to carrageenan challenge measured at 6 hrs post challenge; assay type: functional
Method in brief: (§4)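 Mice given vehicle (0.1% CMC), indomethacin 10 mg/kg p.o., or test compound 30 min before injection of 50 μL 1% w/v carrageenan into right hind paw. Paw edema measured by vernier caliper at 5, 15, 30 min and 1, 2, 3, 4, 6 h. Mean ± SEM.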

[14] = system: Mus musculus; test: Antiinflammatory activity in carrageenan-induced Swiss albino mouse assessed as inhibition of paw edema at 12.5 mg/kg, ip administered 0.5 hrs prior to carrageenan challenge measured at 1 to 6 hrs post challenge; assay type: functional, organism-based; method in brief: as §4
[15] = system: Mus musculus; test: Analgesic activity in Swiss albino mouse assessed as inhibition of acetic acid induced writhing at 12.5 mg/kg, ip pretreated with misoprostol for 30 mins followed by acetic acid challenge and measured after 30 mins; assay type: functional, organism-based
[16] = system: Mus musculus; test: Analgesic activity in Swiss albino mouse assessed as inhibition of acetic acid induced writhing at 12.5 mg/kg, ip pretreated with opioid receptor antagonist naloxone for 30 mins followed by acetic acid challenge and measured after 30 mins; assay type: functional, organism-based
[17] = organism: Homo sapiens; test: Inhibition of NF-KappaB pathway in human THP1 cell lysates assessed as decrease in LPS-induced iNOS expression level after 24 hrs by Western blot analysis
Method in brief: (§5)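 PMA-differentiated THP-1 cells co-treated with LPS and a range of compound concentrations for 24 h, lysed in RIPA buffer. COX-2 and iNOS expression assessed by western blot, with β-actin as internal control.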

[18] = system: THP-1; test: Antiinflammatory activity against human THP1 cells assessed as inhibition of LPS-induced COX-2 expression level after 24 hrs by Western blot analysis; assay type: functional, cell-based; method in brief: as §5
[19] = system: Mus musculus; test: Acute toxicity in Swiss albino mouse assessed as effect on gross behavioral abnormality at 50 to 2000 mg/kg, ip administered continuously for first 4 hrs and periodically for 24 hrs measured after 14 days; assay type: organism-based; conditions: in vivo
Method in brief: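 Swiss albino mice, 3 per group: vehicle control, or 50, 300 or 2000 mg kg⁻¹ given after 4 h fasting under OECD acute toxicity guideline; watched continuously for first 4 h then periodically to 24 h for gross behavioural abnormality.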

[20] = system: Mus musculus; test: Acute toxicity in Swiss albino mouse assessed as effect on myocardium at 2000 mg/kg, ip administered continuously for first 4 hrs and periodically for 24 hrs measured after 14 days by hematoxylin and eosin staining based assay; assay type: organism-based; conditions: in vivo
Method in brief: (§6)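 OECD acute toxicity design, Swiss albino mice fasted 4 h, 3 per group, vehicle vs 2000 mg kg⁻¹; after 14 days one animal each from control and top-dose groups sacrificed; heart, liver and kidney sections H and E stained and compared with control.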

[21] = system: Mus musculus; test: Acute toxicity in Swiss albino mouse assessed as effect on liver at 2000 mg/kg, ip administered continuously for first 4 hrs and periodically for 24 hrs measured after 14 days by hematoxylin and eosin staining based assay; assay type: organism-based; conditions: in vivo, 336 h; method in brief: as §6
[22] = system: Mus musculus; test: Acute toxicity in Swiss albino mouse assessed as effect on kidney at 2000 mg/kg, ip administered continuously for first 4 hrs and periodically for 24 hrs measured after 14 days by hematoxylin and eosin staining based assay; assay type: organism-based; conditions: in vivo; method in brief: as §6
[23] = system: Mus musculus; test: Antiseptic activity in Swiss albino mouse model of LPS-induced sepsis assessed as increase in mouse survival rate at 12.5 mg/kg, iv measured for 10 days at 1 day interval
[24] = system: Mus musculus; test: Antinociceptive activity in Swiss albino mouse assessed as inhibition of acetic acid-induced writhing by measuring reduction in number of abnormal muscle constrictions at 10 mg/kg, ip treated 30 mins prior to test followed by acetic acid challenge measured for 30 mins post acetic acid challenge relative to control; assay type: functional; method in brief: as §3
[25] = system: Mus musculus; test: Antiinflammatory activity in carrageenan-induced Swiss albino mouse assessed as inhibition of paw edema at 10 mg/kg, po administered 0.5 hrs prior to carrageenan challenge measured 6 hrs post challenge; assay type: functional; method in brief: as §4

SMILES | fold change (FC) [1] | fold change (FC) [2] | fold change (FC) [3] | other results
CCOC(=O)[C@H]1CON(c2ccccc2)[C@H]1c1c[nH]c2ccccc12 (racemic) | 1.15 | 4.37 | 4 - 5 | 
CCN1C(=O)[C@H]2[C@H](ON(c3ccccc3)[C@@H]2c2c[nH]c3ccccc23)C1=O (racemic) | 3.09 | 2.42 |  | 
c1ccc(N2O[C@H](c3ccncc3)C[C@@H]2c2c[nH]c3ccccc23)cc1 (racemic) | 2.77 | 3.92 | 4 - 5 | 
CCCCOC(=O)[C@@H]1C[C@H](c2c[nH]c3ccccc23)N(c2ccccc2)O1 (racemic) | 2.06 | 3.98 |  | 
CCCCOC(=O)[C@H]1CON(c2ccccc2)[C@H]1c1c[nH]c2ccccc12 (racemic) | 3.03 | 2.59 |  | 
CCOC(=O)[C@@H]1C[C@H](c2c[nH]c3ccccc23)N(c2ccccc2)O1 (racemic) | 3.2 | 7.77 |  | 
C[C@@]1(c2ccccc2)C[C@H](c2c[nH]c3ccccc23)N(c2ccccc2)O1 (racemic) | 1.13 | 2.74 | 4 - 5 | IC50 [4]: > 100 µM; IC50 [5]: 74 µM
COC(=O)[C@H]1CON(c2ccccc2)[C@H]1c1c[nH]c2ccccc12 (racemic) | 1.67 | 3 | 4 - 5 | 
Cc1ccc([C@@H]2C[C@H](c3c[nH]c4ccccc34)N(c3ccccc3)O2)cc1 (racemic) | 1.12 | 4.58 | 4 - 5 | 
O=C1[C@H]2[C@H](ON(c3ccccc3)[C@@H]2c2c[nH]c3ccccc23)C(=O)N1c1ccccc1 (racemic) | 1.43 | 2.21 | 4 - 5 | IC50 [4]: > 100 µM; IC50 [5]: 78 µM; inhibition in vivo at 10 mg/kg [6]: 52.9%; inhibition in vivo at 20 mg/kg [7]: 62.1%; inhibition in vivo at 10 mg/kg [8]: 60.5%; inhibition in vivo at 20 mg/kg [9]: 65.5%; IC50 [10]: 8.7 mg/kg; IC50 [11]: 7.4 mg/kg
COC(=O)[C@@H]1C[C@H](c2c[nH]c3ccccc23)N(c2ccccc2)O1 (racemic) | 4.08 | 7.27 |  | 
CCOC(=O)[C@@H]1[C@@H](C)ON(c2ccccc2)[C@H]1c1c[nH]c2ccccc12 (racemic) | 3.01 | 3.98 |  | 
O=C1NC(=O)[C@H]2ON(c3ccccc3)[C@H](c3c[nH]c4ccccc34)[C@@H]12 (racemic) | 1.65 | 4.28 | 4 - 5 | 
O=C1[C@H]2[C@H](ON(c3ccccc3)[C@@H]2c2c[nH]c3ccccc23)C(=O)N1Cc1ccccc1 (racemic) | 1.34 | 2.37 | 4 - 5 | IC50 [4]: > 100 µM; IC50 [5]: 87 µM; inhibition in vivo at 10 mg/kg [6]: 53.8%; inhibition in vivo at 20 mg/kg [7]: 86.1%; inhibition in vivo at 10 mg/kg [8]: 73.7%; inhibition in vivo at 20 mg/kg [9]: 89.9%; IC50 [10]: 9.4 mg/kg; IC50 [11]: 3.5 mg/kg; inhibition in vivo at 12.5 mg/kg [12]: 80.7%; inhibition in vivo at 12.5 mg/kg [13]: 36.9%; inhibition [14]: Active; inhibition [15]: inactive; inhibition [16]: Active; inhibition [17]: Dose-dependent effect; inhibition [18]: Dose-dependent effect; Activity [19]: Non-Toxic; Activity [20]: Non-Toxic; Activity [21]: Non-Toxic; Activity [22]: Non-Toxic; Activity [23]: Active
c1ccc([C@@H]2C[C@H](c3c[nH]c4ccccc34)N(c3ccccc3)O2)cc1 (racemic) | 5.4 | 14.93 |  | 
COc1ccc2c(c1)c(CC(=O)O)c(C)n2C(=O)c1ccc(Cl)cc1 [INDOMETHACIN] |  |  |  | inhibition in vivo at 10 mg/kg [24]: 58.1%; inhibition in vivo at 10 mg/kg [25]: 34.5%
